The values below come from ChEMBL document CHEMBL3593197, “Development of novel DIF-1 derivatives that selectively suppress innate immune responses” (Bioorg Med Chem, 2015).

Calls of active or inactive are those of the source. The calls are words filed in the database; no cut-off is given here.

The subject of data set [1] is Drosophila. The experiment in a line: Immunosuppressive activity in Drosophila S2 cells expressing att-luc reporter gene assessed as inhibition of peptidoglycan-induced attacin production pre-treated for 1.5 hrs before peptidoglycan stimulation for 8 hrs by luciferase reporter gene assay. Type of data set: functional. The procedure, abridged: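 S2 cells stably carrying an attacin-promoter luciferase reporter were pre-treated with a concentration series of compound for 1.5 h. They were then stimulated with 100 ng/mL peptidoglycan. After 8 h, cells were lysed and luciferase luminescence was read. IC50 is the concentration lowering signal to 50% of the peptidoglycan-only control. Mean ± SD of four independent experiments.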
A general note: A reporter such as luciferase makes a cellular process visible.

Data set [2] is described as follows: Cytotoxicity against Drosophila S2 assessed as reduction in cell proliferation by WST8 assay. Particulars: Drosophila S2 cells. In short, it runs like this:
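S2 cells exposed to a concentration series of compound for 24 h; proliferation read by colorimetric WST-8 conversion. CC50 is the concentration reducing proliferation to 50% of DMSO control. Mean ± SD of four independent experiments.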
For orientation: Tetrazolium dyes change colour on reduction, which living cells bring about.

The test system of data set [3] is Drosophila. As to the kind of experiment: Selectivity index, ratio of CC50 for Drosophila S2 by WST8 assay to IC50 for immunosuppressive activity in Drosophila S2 cells expressing att-luc reporter gene assessed as inhibition of attacin production. Type of data set: functional. In short, it runs like this:
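The ratio is CC50 divided by IC50. CC50 comes from 24 h WST-8 proliferation of S2 cells, relative to DMSO. IC50 comes from 8 h luciferase signal in peptidoglycan-stimulated (100 ng/mL) S2 att-luc reporter cells pre-treated 1.5 h. Both were derived from concentration series.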

In data set [4] the test system is Jurkat. The experiment in a line: Immunosuppressive activity in human Jurkat cells assessed as inhibition of ConA-induced IL2 production at 5 uM pre-treated for 30 mins before ConA stimulation for 12 hrs by immunoassay. Type of data set: functional, cell-based. The procedure, abridged: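 ConA was added to a final 25 µg/mL and cells were incubated a further 12 h. Secreted IL-2 in the culture medium was quantified by anti-human IL-2 sandwich immunoassay, in duplicate wells. Mean ± SD of three independent experiments.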

Data set [5] deals with Jurkat. The experiment in a line: Cytotoxicity against human Jurkat cells assessed as reduction in cell viability at 5 uM by MTT assay. Type of data set: cell-based. The procedure, abridged:
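Jurkat cells pre-incubated 30 min with 5 µM compound or 0.1% DMSO vehicle, then incubated under the same conditions as the IL-2 assay (ConA added, 12 h). Viable cells were measured by MTT assay as percent of control. Mean ± SD of three independent experiments.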

In general, IC50 refers to the midpoint of a concentration-inhibition curve. As a reminder, the CC50 is the concentration at which the toxic effect on the cells reaches its halfway point. In the case of `CCCCCCc1c(O)c(Cl)c(OC)c(Cl)c1O`, in the data set on Drosophila [1], the IC50 was determined as 58.6 µM. Also, the CC50 in data set [2] was above 100 µM. In addition, the “Ratio CC50/IC50” value in the data set on Drosophila [3] was above 1.7.

Take `CCCCCC(=O)c1c(O)c(Cl)c(C)c(Cl)c1O`: the IC50 in the data set with Drosophila [1] was 3.8 µM. Also, in data set [2], the CC50 was found to be 13.8 µM. For the same compound, the “Ratio CC50/IC50” value in the data set on Drosophila [3] was 3.6.

As for `CCCCCCC(=O)c1c(OC)c(Cl)c(OC)c(Cl)c1OC`, in the data set on Jurkat [4], the inhibition entry is “Active”. In addition, the IC50 in the data set on Drosophila [1] amounted to 16.8 µM. For the same compound, the CC50 in data set [2] came out at 140 µM. Further, in the data set on Drosophila [3], the “Ratio CC50/IC50” value was 8.3. Also, the Activity entry with Jurkat [5] is given as “Non-toxic”.

On to `CCCCCCCCC(=O)c1c(O)c(Cl)c(O)c(Cl)c1O`, for which, in the data set on Drosophila [1], the IC50 stood at 6.5 µM. In addition, in data set [2], the CC50 was found to be 82.8 µM. In addition, the “Ratio CC50/IC50” value with Drosophila [3] is reported as 12.7.

Turning to `CCCCCCCC(=O)c1c(O)c(Cl)c(O)c(Cl)c1O`, the inhibition entry in the data set with Jurkat [4] was “Active”. The IC50 in the data set with Drosophila [1] came to 3.7 µM. Besides, in data set [2], the CC50 stood at 88.5 µM. In addition, the “Ratio CC50/IC50” value with Drosophila [3] came out at 23.9. Also, in the data set with Jurkat [5], the Activity result is “Non-toxic”.

On to `CCCCCCCC(=O)c1c(OC)c(Cl)c(OC)c(Cl)c1OC`, for which the IC50 in the data set with Drosophila [1] was 15.3 µM. The CC50 in data set [2] is 51.4 µM. Also, the “Ratio CC50/IC50” value in the data set with Drosophila [3] worked out at 3.4.

`CCCC(=O)c1c(OC)c(Cl)c(OC)c(Cl)c1OC`: the IC50 in the data set with Drosophila [1] came to 20.8 µM. Moreover, the CC50 in data set [2] was 144 µM. Also, the “Ratio CC50/IC50” value in the data set on Drosophila [3] is on record as 6.9.

In the case of `CCCCC(=O)c1c(OC)c(Cl)c(OC)c(Cl)c1OC`, the concentration for half-maximal inhibition (IC50) in the data set with Drosophila [1] was determined as 23.5 µM. The CC50 in data set [2] is 149 µM. Moreover, the “Ratio CC50/IC50” value in the data set on Drosophila [3] turned out to be 6.3.

With `CCCC(=O)c1c(O)c(Cl)c(O)c(Cl)c1O`, in the data set on Drosophila [1], the IC50 was found to be 21.5 µM. In addition, in data set [2], the cytotoxic concentration (CC50) was above 100 µM. In the data set on Drosophila [3], the “Ratio CC50/IC50” value is above 4.7.

Consider `CCCCCC(=O)c1c(O)c(Br)c(OC)c(Br)c1O`, for which the IC50 with Drosophila [1] worked out at 3.7 µM. In addition, the CC50 in data set [2] worked out at 12.9 µM. Besides, the “Ratio CC50/IC50” value with Drosophila [3] is 3.5.

Consider `CCCCCC(=O)c1c(OC)c(Cl)c(OC)c(Cl)c1OC`, for which the 50% inhibitory concentration (IC50) in the data set with Drosophila [1] was found to be 18.9 µM. In addition, the CC50 in data set [2] worked out at 148 µM. In addition, in the data set with Drosophila [3], the “Ratio CC50/IC50” value came to 7.8.

For `CCCCCC(=O)c1c(O)c(Cl)c(O)c(Cl)c1O`, the IC50 with Drosophila [1] came to 9.9 µM. Also, in data set [2], the CC50 came out at 102 µM. The “Ratio CC50/IC50” value in the data set with Drosophila [3] stood at 10.3.

Regarding `CCCCCC(=O)c1c(O)c(Cl)c(OC)c(Cl)c1O`, in the data set on Drosophila [1], the IC50 was determined as 4.6 µM and the inhibition result was “Dose-dependent effect”. The CC50 in data set [2] is 22.5 µM. The “Ratio CC50/IC50” value in the data set on Drosophila [3] is recorded as 4.9.

Regarding `CCCCCC(=O)c1c(O)cc(OC)c(Cl)c1O`, the IC50 in the data set on Drosophila [1] was found to be 4.6 µM. For the same compound, in data set [2], the CC50 stood at 8.7 µM. For the same compound, in the data set with Drosophila [3], the “Ratio CC50/IC50” value came out at 1.9.
